Screens: PubChem, several laboratories
A selection: hits, their analogues and other compounds. The true share with any hit is near 2.5%.
ABHD5-PLIN5 inh = ABHD5-PLIN5 interaction inhibitors, primary screen, cell lysate, split luciferase complementation, luminescence; Split G. princeps luciferase complementation, 4 h; inhibition, % at 4 µM; hit rate 0.78% among 360,000; AID 602281, 2012;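 active means inhibition above the mean inhibition across every tested compound plus 3 SD, cut at about 22% in these data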
NadD inh = inhibitors of S. aureus NadD, primary screen, biochemical, colorimetric, uHTS; inhibition, % at 20 µM; AID 602399, 2012; hit rate 0.78% among 360,000; purified NadD enzyme, colorimetric absorbance read-out; Nicotinate-nucleotide adenylyltransferase NadD (Staphylococcus aureus N315); in the data active means inhibition above about 26%
SENP1 FRET inh = human SENP1 catalytic domain inhibitors, primary screen, biochemical, FRET, uHTS; inhibition, % at 10 µM; AID 624204, 2012; hit rate 0.21% among 360,000; recombinant SENP1 catalytic domain, CyPet-SUMO1-YPet FRET cleavage; Sentrin-specific protease 1 (Homo sapiens), Q9P0U3;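 active means inhibition at least 30% at 10 µM, raw YFP signal under a set limit, fluorescence ratio 0.5 to 1.5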
Target sequence (Q9P0U3 419-644 limits assumed): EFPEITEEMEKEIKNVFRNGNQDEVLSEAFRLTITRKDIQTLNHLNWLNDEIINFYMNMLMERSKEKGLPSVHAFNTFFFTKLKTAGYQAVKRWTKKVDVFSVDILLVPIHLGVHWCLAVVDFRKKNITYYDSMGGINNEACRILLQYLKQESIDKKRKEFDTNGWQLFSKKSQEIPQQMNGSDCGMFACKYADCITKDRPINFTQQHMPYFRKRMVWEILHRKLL
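Controls: no-enzyme wells low, DMSO-plus-enzyme wells high control. Test system: human recombinant His6-tagged SENP1 catalytic domain enzyme. Reagent: SFCypet-SUMO1-SFYpet FRET protein substrate, 25 nM final. Doses: one dose per compound, 10 µM, 0.5% DMSO. Detection: FRET, CFP and YFP emission. Timing: 50 min reaction at room temperature.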
B2AR ag = beta2AR agonists driving receptor internalization, primary screen, cell-based, FAP fluorogen, flow cytometry; Beta-2 adrenergic receptor (Homo sapiens), P07550; Am2.2-beta2AR cells; response, % (concentration not given with the values); hit rate 0.43% among 340,000;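 active means response above a set limit, near 3 SD of response in nonfluorescent compounds, cut at about 42% in these data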
Target sequence (P07550 whole entry, looked up): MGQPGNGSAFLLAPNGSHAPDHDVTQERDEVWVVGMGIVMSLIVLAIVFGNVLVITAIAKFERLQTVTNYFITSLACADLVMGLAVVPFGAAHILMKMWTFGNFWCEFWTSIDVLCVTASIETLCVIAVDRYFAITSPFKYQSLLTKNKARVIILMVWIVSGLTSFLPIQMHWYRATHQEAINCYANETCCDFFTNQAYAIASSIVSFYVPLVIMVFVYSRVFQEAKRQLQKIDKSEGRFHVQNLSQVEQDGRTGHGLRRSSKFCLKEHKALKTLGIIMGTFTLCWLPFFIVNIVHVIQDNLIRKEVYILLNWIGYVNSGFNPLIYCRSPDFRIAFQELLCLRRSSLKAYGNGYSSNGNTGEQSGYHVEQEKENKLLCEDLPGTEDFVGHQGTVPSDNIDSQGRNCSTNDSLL
GRK2 aptamer HTS = compounds blocking aptamer binding on GRK2 – biochemical, human GRK2, bead flow cytometry, HTS, primary screen; Beta-adrenergic receptor kinase 1 (Homo sapiens), P25098; FAM-aptamer displacement from GRK2; inhibition of aptamer binding, % at 10 µM; hit rate 0.59% among 330,000; AID 488847, 2010;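 active means inhibition of aptamer binding above 40%, roughly 3 SD of noise, on plates passing a quality check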;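 further: median bead fluorescence of bound FAM aptamer so fluorescent compounds give negative values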
ABHD5-PLIN5 conf = ABHD5-PLIN5 interaction inhibitors, confirmation, biochemical, luminescence. shares compounds with ABHD5-PLIN5 inh. inhibition, % at 4 µM. hit rate 67% among 2,200; in the data active means inhibition above about 23%
HNF4 counter = HNF4 dimerization inhibitors, counter-screen for ABHD5-PLIN5 interaction inhibitor project, biochemical, split-luciferase complementation, luminescence | shares compounds with ABHD5-PLIN5 inh | inhibition, % at 4 µM | hit rate 77% among 2,200;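 active means mean inhibition across replicate wells exceeding the computed hit threshold, cut at about 13% in these data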;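 further: light from luciferase halves that rejoin when HNF4 fusion proteins dimerize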
Numbers stand for hits; – = inactive; · = no result given; ! = a repeat was not active.

SMILES	ABHD5-PLIN5 inh	NadD inh	SENP1 FRET inh	B2AR ag	GRK2 aptamer HTS	ABHD5-PLIN5 conf	HNF4 counter
CC(C)C(C)(C#N)NC(=O)CSc1nc2scc(-c3ccco3)c2c(=O)n1-c1ccccc1 (stereo not drawn)	25.2	–	–	–	–	29.8	92.6
Cc1ccccc1CS(=O)(=O)c1nnc([C@H](CC(C)C)NC(=O)OC(C)(C)C)o1	44.5	–	–	64.3	–	68.9	90.5
N#C/C(=C\c1cccc(Br)c1)C(=O)N1CCCCC1	24	–	–	–	–	71	53
COc1ccc(OC)c(C2C(C(=O)c3ccco3)=C(O)C(=O)N2CC2CCCO2)c1 (stereo not drawn)	–	–	–	–	–	·	·
O=C(NCc1ccccc1)C(c1cc2ccccc2o1)n1c(=O)c(-c2ccco2)nc2ccccc21 (stereo not drawn)	91	·	–	·	·	62	15
O=C(C[n+]1cccc(CNC(=O)c2ccc(OC(F)F)cc2)c1)Nc1ccc(SC(F)F)cc1	28.6	–	–	–	–	–	–
Cc1cc(C)nc(NS(=O)(=O)c2ccc(NCN3C(=O)c4ccccc4C3=O)cc2)n1	27.4	–	–	·	·	–	–
COc1ccc(OC)c(NC(=O)c2cnc3n(c2=O)CCS3)c1	–	–	–	–	–	·	·
CC(=O)N/C(=C/c1ccccc1)c1ccccc1	–	–	–	–	–	·	·
Cc1ccc([N+](=O)[O-])cc1S(=O)(=O)N(C(=O)c1ccncc1)c1ccc2oc3c(c2c1)CCCC3	–	–	–	–	–	·	·
Cc1ccc(Nc2cc(C)nc(NCc3ccccc3)n2)cc1	23.5	–	–	–	–	–	15.4
CCCN1C(=O)S/C(=C\c2ccc(N3CCOCC3)o2)C1=O	74.5	–	–	–	–	53.9	108.7
CC(=O)Nc1cccc(C(=O)/C=C/c2ccc(C)cc2)c1	49	–	–	–	–	87	82
CCOc1ccccc1C1N=C(c2ccc(OC)cc2)CC(c2ccccc2O)N1 (stereo not drawn)	25	–	–	–	–	57	48
O=C(COC(=O)CNS(=O)(=O)c1ccc(Cl)cc1)NC1CCCCC1	–	–	–	–	·	·	·
O=[N+]([O-])/C=C/c1cc2ccccc2[nH]1	41	–	–	–	–	71	58
CCOC(=O)c1nc2sc(C)c(C)c2c(=O)[nH]1	–	–	–	–	–	·	·
N#C/C(=C\c1ccccc1)C(=O)N1CCN(c2ccccc2F)CC1	38	–	–	–	–	52	38
COC(C/C=C/C(=O)COCc1ccccc1)OC	24.4	–	–	–	·	45.9	43.2
COc1ccc(NC(=O)CCS(=O)(=O)c2ccc(OC)cc2)cc1	–	–	–	–	–	·	·
COc1ccc(OCC(=O)Nc2cccc(-c3nc4ccccc4o3)c2)cc1	–	–	–	–	–	·	·
COC(=O)/C=c1/s/c(=C(/C#N)C(=O)N2CCOCC2)n(-c2ccccc2)c1=O	–	–	–	–	–	·	·
COCCNC(=O)C1CCC(Cn2c(=S)[nH]c3ccccc3c2=O)CC1 (stereo not drawn)	–	–	–	–	–	·	·
CN(C)c1ccc(-c2[nH][nH]c(=O)c2NC(=O)c2ccccn2)cc1	60	–	–	·	·	–	45
O=C(NCc1ccccc1)c1cc[n+]([O-])cc1	–	–	–	–	–	·	·
SMILES	ABHD5-PLIN5 inh	NadD inh	SENP1 FRET inh	B2AR ag	GRK2 aptamer HTS	ABHD5-PLIN5 conf	HNF4 counter
CCCCCCCCCc1conc1C(=O)/C=C/c1oc2c(c1C)CCC(C)C2 (stereo not drawn)	41.6	·	–	·	·	36.6	–
COC(=O)CCS(=O)(=O)c1nc(-c2ccccc2)cc(C(F)(F)F)n1	51	–	–	97	–	85	105
COc1ccccc1CNc1nc(NCc2ccc3occc3c2)c2sccc2n1	23.9	–	–	·	·	–	15.7
Cc1nc(CNC(=O)CC2C(=O)NCCN2Cc2ccoc2)nc2c1CCCC2 (stereo not drawn)	34	–	–	–	–	45	34
CC(=O)N(c1ccc2oc(=O)sc2c1)S(=O)(=O)c1cccc2cccnc12	24.8	–	–	–	–	–	–
COc1cccc(-c2noc(Cn3nc(C(=O)O)c4ccccc4c3=O)n2)c1	–	–	–	–	–	·	·
COCC(=O)Nc1ccc2c(c1)[C@@H]1C[C@H](CC(=O)OC)O[C@@H](CO)[C@@H]1O2	–	–	–	·	·	·	·
Cc1cc(N2CCCC2)c(F)cc1/C=C\[N+](=O)[O-]	47.0	–	–	–	·	97.2	95.0
Cc1cccc(OCCNc2cc(N3CCN(CCO)CC3)ccc2[N+](=O)[O-])c1	27	–	–	–	–	–	–
COc1ccc(CC(=O)n2[nH]c(=O)cc(C)c2=O)cc1OC	42	–	–	–	–	65	87
Clc1ccccc1OCc1nnc(-c2ccccc2Br)o1	–	–	–	–	–	·	·
O=C(N/N=C/C=C/c1ccccc1[N+](=O)[O-])c1cc(-c2cccnc2)nc2ccccc12	–	–	–	–	–	·	·
O=C(Cn1c(=O)n(Cc2ccco2)c(=O)c2c3c(sc21)CCCC3)Nc1ccccc1	53	–	–	–	–	24	–
Cc1cccc(C(=O)OCC(=O)c2cccc(Br)c2)c1O	–	–	–	–	–	·	·
CCSC1(SCC)N=C(N)C2(C#N)C(c3ccc(OC)c(OC)c3OC)C12C#N (stereo not drawn)	25	–	–	–	–	78	72
O=C(O)CCn1c(=S)oc2ccccc21	–	–	–	–	–	·	·
Cn1c(=NC(=O)C2=NNC(=O)CC2)sc2ccccc21	–	–	–	–	–	·	·
CN1C/C(=C/c2ccccc2[N+](=O)[O-])C(=O)/C(=C\c2ccccc2[N+](=O)[O-])C1	–	–	–	–	·	·	·
O=C(Nc1ccc(O)c(-c2nc3ccccc3s2)c1)c1cccs1	–	–	–	–	–	·	·
COc1ccc(S(=O)(=O)N2CCOCC2)cc1NC(=O)CN1C(=O)NC(C)(C2CC2)C1=O (stereo not drawn)	–	–	–	–	–	·	·
COc1ccc(-n2c(N)c(C(=O)NCc3ccco3)c3nc4ccccc4nc32)c(OC)c1	28.9	–	–	–	–	50.7	67.5
CCOc1ccc(C(=O)NNC(=O)c2cc(S(=O)(=O)N3CCOCC3)ccc2Cl)cc1	–	–	–	–	–	·	·
